Measurements as given in ChEMBL document CHEMBL1140844, “2-[(3-Methoxyphenylethyl)phenoxy]-based ABCB1 inhibitors: effect of different basic side-chains on their biological properties” (J Med Chem, 2008).

How the values were obtained:
[1] = test system: Caco-2; experiment: Ratio of apparent permeability from basolateral to apical over apical to basolateral side of human Caco-2 cells after 120 mins by UV-visible spectroscopy; details: caco-2, 2 h
[2] = target: T1, ATP-dependent translocase ABCB1 (Homo sapiens, UniProt P08183); experiment: Inhibition of ABCB1-mediated [3H]vinblastine transportation in human Caco-2 cells; format: cell-based
T1 sequence (P08183 whole entry): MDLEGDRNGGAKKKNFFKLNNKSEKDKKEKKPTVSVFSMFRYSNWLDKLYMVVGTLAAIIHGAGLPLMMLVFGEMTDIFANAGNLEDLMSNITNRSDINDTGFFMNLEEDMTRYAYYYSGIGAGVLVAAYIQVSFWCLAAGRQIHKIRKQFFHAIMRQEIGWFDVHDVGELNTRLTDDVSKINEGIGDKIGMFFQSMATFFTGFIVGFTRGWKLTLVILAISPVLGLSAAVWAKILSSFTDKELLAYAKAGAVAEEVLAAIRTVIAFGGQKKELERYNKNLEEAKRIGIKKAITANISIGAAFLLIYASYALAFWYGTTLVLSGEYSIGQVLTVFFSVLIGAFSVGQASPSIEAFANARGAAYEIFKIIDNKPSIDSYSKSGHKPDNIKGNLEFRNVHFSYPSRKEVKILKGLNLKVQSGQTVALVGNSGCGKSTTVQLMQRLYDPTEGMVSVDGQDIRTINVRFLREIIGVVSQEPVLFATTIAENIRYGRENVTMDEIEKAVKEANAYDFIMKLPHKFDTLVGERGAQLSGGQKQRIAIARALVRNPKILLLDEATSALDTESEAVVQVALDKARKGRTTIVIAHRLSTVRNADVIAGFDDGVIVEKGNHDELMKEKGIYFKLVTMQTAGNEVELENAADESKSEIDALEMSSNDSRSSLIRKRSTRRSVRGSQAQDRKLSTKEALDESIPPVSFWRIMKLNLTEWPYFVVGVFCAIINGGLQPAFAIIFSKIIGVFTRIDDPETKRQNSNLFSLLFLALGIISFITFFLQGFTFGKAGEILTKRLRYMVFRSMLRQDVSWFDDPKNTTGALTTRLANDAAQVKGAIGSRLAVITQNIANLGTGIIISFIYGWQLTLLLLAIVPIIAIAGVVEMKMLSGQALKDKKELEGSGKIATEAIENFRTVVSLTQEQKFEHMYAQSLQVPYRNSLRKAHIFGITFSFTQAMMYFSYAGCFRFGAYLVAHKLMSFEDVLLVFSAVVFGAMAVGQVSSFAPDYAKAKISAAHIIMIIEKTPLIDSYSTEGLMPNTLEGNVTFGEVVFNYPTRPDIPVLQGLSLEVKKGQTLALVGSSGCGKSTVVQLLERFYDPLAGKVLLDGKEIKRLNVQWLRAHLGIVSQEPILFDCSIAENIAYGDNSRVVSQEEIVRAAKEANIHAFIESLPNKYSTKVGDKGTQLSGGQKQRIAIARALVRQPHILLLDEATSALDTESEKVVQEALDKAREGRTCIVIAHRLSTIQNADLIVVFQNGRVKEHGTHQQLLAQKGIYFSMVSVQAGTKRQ
Summary of the method: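 Caco-2 monolayers grown 21 days (TEER >800 Ω × cm²). 20 nM [3H]vinblastine added to the basolateral side with or without compound (200 nM–400 µM) for 120 min at 37 °C. Appearance on the apical side measured by scintillation counting. IC50 from nonlinear fit. Mean of three experiments, triplicate samples.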

[3] = target: T2, D(2) dopamine receptor (Homo sapiens, UniProt P14416); experiment: Displacement of [3H]spiroperidol from human cloned dopaminergic D2 receptor expressed in rat C6 cells; format: cell-based
T2 sequence (P14416 whole entry): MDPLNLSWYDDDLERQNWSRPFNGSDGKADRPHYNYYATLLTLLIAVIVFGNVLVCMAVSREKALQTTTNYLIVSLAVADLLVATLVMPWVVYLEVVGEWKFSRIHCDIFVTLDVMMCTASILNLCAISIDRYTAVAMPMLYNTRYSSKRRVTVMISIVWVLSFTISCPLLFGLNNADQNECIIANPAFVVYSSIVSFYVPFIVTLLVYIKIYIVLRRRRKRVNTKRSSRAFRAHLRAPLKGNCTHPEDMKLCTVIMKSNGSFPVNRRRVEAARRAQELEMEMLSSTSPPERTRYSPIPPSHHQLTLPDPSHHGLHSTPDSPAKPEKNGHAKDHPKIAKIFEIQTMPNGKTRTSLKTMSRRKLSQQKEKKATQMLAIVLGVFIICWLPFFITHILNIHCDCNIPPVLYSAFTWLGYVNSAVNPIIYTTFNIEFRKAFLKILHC

[4] = target: T3, 5-hydroxytryptamine receptor 1A (Homo sapiens, UniProt P08908); experiment: Displacement of [3H]8-OH-DPAT from human cloned 5-HT1A receptor expressed in human HeLa cells; format: cell-based
T3 sequence (P08908 whole entry): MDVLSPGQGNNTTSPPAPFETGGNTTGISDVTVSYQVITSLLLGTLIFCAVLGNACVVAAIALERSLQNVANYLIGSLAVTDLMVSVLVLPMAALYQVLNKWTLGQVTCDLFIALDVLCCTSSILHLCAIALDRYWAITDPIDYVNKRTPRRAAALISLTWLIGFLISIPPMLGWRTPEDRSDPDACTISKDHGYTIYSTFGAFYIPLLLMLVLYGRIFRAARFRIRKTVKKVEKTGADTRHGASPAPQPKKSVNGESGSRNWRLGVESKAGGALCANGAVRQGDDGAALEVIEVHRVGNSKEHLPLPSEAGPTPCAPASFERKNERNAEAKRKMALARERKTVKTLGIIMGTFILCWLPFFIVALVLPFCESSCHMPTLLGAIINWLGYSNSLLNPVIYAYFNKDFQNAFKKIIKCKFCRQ
Summary of the method: (§1)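 Compounds at 0.1 nM–10 µM in 50 mM Tris-HCl pH 7.4, 5 mM MgSO4, 120 min at 37 °C. Filtered on PEI-soaked GF/C. Nonspecific binding with 10 µM 8-OH-DPAT. […] Mean of three experiments, triplicate samples.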

[5] = target: T2, D(2) dopamine receptor; experiment: Displacement of [3H]spiroperidol from human cloned dopaminergic D2 receptor expressed in rat C6 cells at 10 uM; format: cell-based
Summary of the method: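 Buffer was 50 mM Tris, 10 mM MgCl2, 1 mM EDTA, pH 7.4. Incubated 60 min at 27 °C, then filtered on PEI-soaked GF/C. Nonspecific binding with 10 µM haloperidol.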

[6] = target: T4, 5-hydroxytryptamine receptor 1A (Homo sapiens) (UniProt P08908); experiment: Displacement of [3H]8-OH-DPAT from human cloned 5-HT1A receptor expressed in human HeLa cells at 10 uM; format: cell-based
T4 sequence (whole entry): T3 sequence (P08908 whole entry)
Summary of the method: as §1

[7] = target: T1, ATP-dependent translocase ABCB1; experiment: Inhibition of ABCB1 in human Caco-2 cells assessed as ATPase activation at 100 uM after 2 hrs; format: cell-based; details: caco-2, 2 h
Summary of the method: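 Caco-2 cells seeded at 2 × 10⁴ cells/well and held overnight at 37 °C, 5% CO2. Exposed to compound in complete medium for 2 h at 37 °C. Cells then lysed and ATP read by luciferase luminescence after 10 min dark adaptation. Tested at 100 µM; a positive response is reported as a percentage.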

[8] = target: T5, Broad substrate specificity ATP-binding cassette transporter ABCG2 (Homo sapiens, UniProt Q9UNQ0); experiment: Inhibition of ABCG2
T5 sequence (Q9UNQ0 whole entry): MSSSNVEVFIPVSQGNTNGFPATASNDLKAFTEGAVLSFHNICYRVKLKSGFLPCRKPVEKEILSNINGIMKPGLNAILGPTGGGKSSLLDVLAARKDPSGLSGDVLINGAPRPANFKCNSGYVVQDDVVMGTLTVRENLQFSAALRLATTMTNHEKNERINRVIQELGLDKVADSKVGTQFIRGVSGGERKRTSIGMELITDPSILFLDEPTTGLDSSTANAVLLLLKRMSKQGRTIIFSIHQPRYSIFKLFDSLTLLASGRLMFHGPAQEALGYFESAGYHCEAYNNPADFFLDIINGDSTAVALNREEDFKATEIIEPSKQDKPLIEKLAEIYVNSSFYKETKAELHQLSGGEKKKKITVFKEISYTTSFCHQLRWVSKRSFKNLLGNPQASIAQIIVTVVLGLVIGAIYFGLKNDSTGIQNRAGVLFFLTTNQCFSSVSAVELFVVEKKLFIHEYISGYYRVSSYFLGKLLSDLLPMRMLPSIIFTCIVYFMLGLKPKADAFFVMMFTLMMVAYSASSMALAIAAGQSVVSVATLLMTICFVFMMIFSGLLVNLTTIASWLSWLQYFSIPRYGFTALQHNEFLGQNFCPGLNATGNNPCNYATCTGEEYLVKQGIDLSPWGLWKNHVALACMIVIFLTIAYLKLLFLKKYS

[9] = target: T1, ATP-dependent translocase ABCB1; experiment: Inhibition of ABCB1
[10] = target: T1, ATP-dependent translocase ABCB1; experiment: Inhibition of ABCB1 transfected in MDCK cells assessed as increase in calcein-AM accumulation; format: cell-based
[11] = target: ABCB1 (Homo sapiens, UniProt P08183); experiment: Activation of ABCB1 in human Caco-2 cells assessed as ATPase activation at 100 uM after 2 hrs
ABCB1, sequence (P08183 whole entry): as the sequence (P08183 whole entry) above

Ratio [1]	IC50 [2] [µM]	Ki [3] [µM]	Ki [4] [µM]	Activity [7]	IC50 [8] [µM]	IC50 [9] [µM]	SMILES	inhibition [5] [%]	inhibition [6] [%]	IC50 [10] [µM]	activation at 2 h, 100 µM [11] [%]
–	–	–	–	–	0.5	0.18	COc1cccc(CCc2ccccc2NCc2ccc(OC)c(OC)c2)c1	–	–	–	–
2.6	40	> 1	1.41	Not Active	–	–	COc1cccc(CCc2ccccc2OCCN2CCN(c3cccc(C(F)(F)F)c3)CC2)c1	31	–	–	–
7.2	12	> 1	1.31	Not Active	–	–	COc1cccc(CCc2ccccc2OCCN2CCc3ccccc3C2)c1	35	–	–	–
3.6	3.2	> 1	0.686	Not Active	–	–	COc1cccc(CCc2ccccc2OCCN2CCN(c3cccc(Cl)c3)CC2)c1	43	–	–	–
3.9	5.8	0.067	1.09	–	–	–	COc1cccc(CCc2ccccc2OCCCCN2CCN(c3ccccc3OC)CC2)c1	–	–	–	54
–	–	> 1	1.33	Not Active	–	–	COc1cccc(CCc2ccccc2OCCCCN2CCc3ccccc3C2)c1	48	–	–	–
6.8	25	0.427	1.24	–	–	–	COc1cccc(CCc2ccccc2OCCN2CCN(c3ccccc3OC)CC2)c1	–	–	–	10
8.1	14	0.0063	0.756	–	–	–	COc1cccc(CCc2ccccc2OCCCN2CCN(c3ccccc3OC)CC2)c1	–	–	–	20
6.3	0.5	0.114	1.12	Not Active	–	–	COc1cccc(CCc2ccccc2OCCCN2CCc3ccccc3C2)c1	–	–	1.14	–
–	–	–	–	–	120	–	COc1cccc(CCc2ccccc2OCc2cccc(OC)c2OC)c1	–	–	–	–
2.2	10	> 1	0.783	–	–	–	COc1cccc(CCc2ccccc2OCCN2CCN(c3ccc(F)cc3)CC2)c1	38	–	–	10
5.1	1.8	> 1	1.31	Not Active	–	–	COc1cccc(CCc2ccccc2OCCCCN2CCN(c3cccc(Cl)c3)CC2)c1	35	–	–	–
6.8	2.5	0.298	1.13	Not Active	–	–	COc1cccc(CCc2ccccc2OCCCN2CCN(c3cccc(Cl)c3)CC2)c1	–	–	–	–
–	–	0.655	0.8	–	–	–	COc1cccc(CCc2ccccc2OCCCN2CCN(c3ccc(F)cc3)CC2)c1	–	–	–	38

The next lines start with the compound.

SMILES	Ratio [1]	IC50 [2] [µM]	Ki [3] [µM]	Ki [4] [µM]	Activity [7]	IC50 [8] [µM]	IC50 [9] [µM]	inhibition [5] [%]	inhibition [6] [%]	IC50 [10] [µM]	activation at 2 h, 100 µM [11] [%]
COc1cccc(CCc2ccccc2OCCCCCN2CCN(c3ncccn3)CC2)c1	7.1	1.72	> 1	> 5	Not Active	–	–	24	38	–	–
COc1cccc(CCc2ccccc2OCCCCCN2CCN(c3cccc(Cl)c3)CC2)c1	–	–	> 1	> 5	Not Active	–	–	25	14	–	–
COc1cccc(CCc2ccccc2OCCCCN2CCN(C)CC2)c1	6.3	0.15	> 1	> 5	Not Active	–	–	14	38	4.78	–
COc1cccc(CCc2ccccc2OCCN2CCN(c3ncccn3)CC2)c1	–	–	0.629	0.656	Not Active	–	–	–	–	–	–
COc1cccc(CCc2ccccc2OCCCCN2CCc3cc(OC)c(OC)cc3C2)c1	5.8	0.19	> 1	> 5	Not Active	–	–	40	18	0.16	–
COc1cccc(CCc2ccccc2OCCCCN2CCN(c3ccc(F)cc3)CC2)c1	–	–	1.32	> 5	–	–	–	–	47	–	25
COc1cc2c(cc1OC)CN(CCc1ccc(NC(=O)c3cccc4c(=O)c5cccc(OC)c5[nH]c34)cc1)CC2	–	–	–	–	Not Active	–	–	–	–	–	–
COc1cccc(CCc2ccccc2OCCCN2CCN(c3ncccn3)CC2)c1	131	1.2	0.02	0.331	Not Active	–	–	–	–	–	–
COc1cccc(CCc2ccccc2OCCCCCN2CCN(c3ccc(F)cc3)CC2)c1	–	–	0.847	> 5	–	–	–	–	27	–	40
COc1cccc(CCc2ccccc2OCCCCCN2CCN(C)CC2)c1	2.5	6.82	> 1	> 5	Not Active	–	–	26	24	–	–
COc1cccc(CCc2ccccc2OCCCN2CCN(c3cccc(C(F)(F)F)c3)CC2)c1	4.4	6.5	1.41	2.87	Not Active	–	–	–	–	–	–
COc1cccc(CCc2ccccc2OCCN2CCN(C)CC2)c1	6.8	0.8	0.178	> 5	Not Active	–	–	–	48	7.76	–
COc1cccc(CCc2ccccc2OCCCCCN2CCc3cc(OC)c(OC)cc3C2)c1	4.9	0.35	> 1	> 5	–	–	–	18	22	0.11	20
COc1cccc(CCc2ccccc2OCCCN2CCc3cc(OC)c(OC)cc3C2)c1	4.3	0.14	> 1	> 5	Not Active	–	–	35	36	0.09	–
COc1cccc(CCc2ccccc2OCCCCCN2CCN(c3ccccc3OC)CC2)c1	5.2	1.27	> 1	> 5	–	–	–	35	14	–	15
COc1cccc(CCc2ccccc2OCCCN2CCN(C)CC2)c1	4.7	2.5	0.565	> 5	Not Active	–	–	–	40	–	–
COc1cccc(CCc2ccccc2OCCN2CCc3cc(OC)c(OC)cc3C2)c1	6.4	0.75	> 1	> 5	–	–	–	12	26	0.78	55
COc1cccc(CCc2ccccc2OCCCCCN2CCc3ccccc3C2)c1	7.3	3.17	> 1	> 5	Not Active	–	–	16	15	–	–
